Laboratory results from ChEMBL document CHEMBL5113533 (J Med Chem, 2022).
pIC50: −log10 of the molar value. Activity calls are given as the source filed them.

Key:
THP-1 [1] = assay: Inhibition of human Escherichia coli stimulated monocyte activation in human THP-1 cells assessed as […] of CD44 expression level at 5 uM pretreated for 1 hr and measured up to 24 hrs; type: functional, cell-based
[2] = target: Mitogen-activated protein kinase 14 (Homo sapiens) (UniProt Q16539); settings: THP-1, dose 5.0 µM, time 1.15 hrs
Sequence of Mitogen-activated protein kinase 14 (Homo sapiens) (Q16539 whole entry): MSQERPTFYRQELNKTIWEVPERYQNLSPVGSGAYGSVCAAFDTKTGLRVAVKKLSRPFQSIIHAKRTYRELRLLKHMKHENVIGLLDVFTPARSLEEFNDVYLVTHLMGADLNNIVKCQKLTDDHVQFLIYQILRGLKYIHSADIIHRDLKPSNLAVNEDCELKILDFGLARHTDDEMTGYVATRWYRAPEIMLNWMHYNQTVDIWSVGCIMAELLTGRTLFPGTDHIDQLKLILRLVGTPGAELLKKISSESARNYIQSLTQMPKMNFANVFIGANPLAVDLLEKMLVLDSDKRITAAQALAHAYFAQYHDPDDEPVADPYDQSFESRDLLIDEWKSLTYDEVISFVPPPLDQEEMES

OCI-AML2 [3] = assay: Inhibition of MK2 in Escherichia coli-stimulated human OCI-AML2 cells assessed as reduction inMK2 phosphorylation pretreated for 1 hr followed by Escherichia coli stimulation and measured up to 15 mins by western blot analysis; type: cell-based; settings: time 1.15 hrs
[4] = system: Acute myeloid leukemic cell; assay: Antiinflammatory activity against LPS-stimulated patient derived primary AML cells assessed reduction in TNFalpha level measured at 24 hrs by ELISA analysis; type: functional, cell-based; settings: Homo sapiens
Procedure, shortened: (§1)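 CD14+ monocytes from healthy-donor blood (Lymphoprep, then pan-monocyte isolation) or patient AML cells (cultured in IMDM with 20% FBS, IL-3 and SCF). Cells pre-treated 1 h with 5 μM or 1 μM compound, then 100 ng/mL LPS; TNF-α in supernatant measured by ELISA at 24 h. Four (monocytes) or two (AML) biological replicates, error shown as SD.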

THP-1 [5] = assay: Inhibition of cell adhesion in human Escherichia coli stimulated-THP-1 cells by crystal violet staining based assay; type: functional
Procedure, shortened: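 E. coli-stimulated THP-1 cells washed twice with PBS, fixed 15 min in 4% paraformaldehyde, stained 10 min with 5 mg/mL crystal violet, lysed 30 min in 2% SDS. Absorbance read at 550 nm; four biological replicates.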

THP-1 [6] = assay: Antiinflammatory activity against LPS-stimulated human THP-1 cells assessed as reduction in IL-6 level pretreated for 1 hr followed by LPS stimulation and measured upto 24 hrs by ELISA analysis; type: functional, cell-based
Procedure, shortened: (§2)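 THP-1 cells pre-treated with compound for 1 h (5 μM or 1 μM, depending on the compound), then stimulated with 100 ng/mL LPS. Culture supernatant was taken at 24 h, and TNF-α, IL-6 or IL-1β was measured by sandwich ELISA at 450 nm with 540 nm correction; four biological replicates.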

THP-1 [7] = assay: Inhibition of human Escherichia coli stimulated monocyte activation in human THP-1 cells assessed as decrease in CD14 expression level at 5 uM pretreated for 1 hr and measured up to 24 hrs; type: functional, cell-based
THP-1 [8] = assay: Antiinflammatory activity against LPS-stimulated human THP-1 cells assessed as reduction in IL-1beta level pretreated for 1 hr followed by LPS stimulation and measured upto 24 hrs by ELISA analysis; type: functional, cell-based; procedure, shortened: as §2
THP-1 [9] = assay: Inhibition of human Escherichia coli stimulated monocyte activation in human THP-1 cells assessed as decrease in MMP9 expression level at 5 uM pretreated for 1 hr and measured up to 24 hrs; type: functional, cell-based
Procedure, shortened: (§3)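 THP-1 cells pre-treated 1 h with 5 μM compound, then live E. coli up to 24 h. Label-free quantitative proteomics: S-Trap digestion (TCEP reduction, N-ethylmaleimide alkylation, trypsin 2 h at 47 °C), Orbitrap LC–MS/MS with a 180 min gradient. Changes called at FDR <0.05 and 1.5-fold.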

THP-1 [10] = assay: Antiinflammatory activity against Escherichia coli induced human THP-1 cells assessed as reduction in proinflammatory phenotype at 5 uM for 1 hr followed by Escherichia coli stimulation and measured upto 24 hrs by MALDI-TOF MS analysis; type: functional, cell-based
Procedure, shortened: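 THP-1 cells pre-treated with compound for 1 h, then infected with live E. coli (MOI 2), spun 500g 5 min, left 15 or 30 min for uptake, then 100 μg/mL gentamicin for 1 h and 20 μg/mL gentamicin thereafter, up to 24 h. Pellets frozen on dry ice, thawed, washed in 100 mM Tris–HCl pH 7.5 at 4 °C, and read by MALDI-TOF MS as the normalized m/z 4964/4632 ratio.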

[11] = target: Mitogen-activated protein kinase 14 (Homo sapiens) (UniProt Q16539); assay: Binding affinity to P38alpha (unknown origin) measured at 0.05 to 333.33 nM after 600 secs by SPR analysis; settings: dose 0.05-333.33 nM, time 600.0 sec
Procedure, shortened: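 Biotinylated avidin-p38α was captured on a streptavidin chip from 50 μg/mL, reaching about 7719 RU. A 10-point series (0.05–333.33 nM) ran multicycle at 2 °C against a control surface: 90 s injection at 30 μL/min, then 600 s dissociation.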

OCI-AML2 [12] = assay: Antiinflammatory activity against Escherichia coli-stimulated human OCI-AML2 cells assessed reduction in TNFalpha level measured at 24 hrs by ELISA analysis; type: functional, cell-based
Procedure, shortened: (§4)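 OCI-AML2 cells stimulated with live E. coli (MOI 2, gentamicin protection). TNF-α, IL-6 and IL-1β in culture supernatant measured by ELISA at 24 h post-treatment, 450 nm with 540 nm correction, four biological replicates.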

THP-1 [13] = assay: Inhibition of human Escherichia coli stimulated monocyte activation in human THP-1 cells assessed as suppression of CD14 expression level at 5 uM pretreated for 1 hr and measured up to 24 hrs; type: functional, cell-based
THP-1 [14] = assay: Inhibition of human Escherichia coli stimulated monocyte activation in human THP-1 cells assessed as increase in ROCK1 expression level at 5 uM pretreated for 1 hr and measured up to 24 hrs; type: functional, cell-based; procedure, shortened: as §3
THP-1 [15] = assay: Inhibition of human Escherichia coli stimulated monocyte activation in human THP-1 cells assessed as upregulation of MMP9 expression level at 5 uM pretreated for 1 hr and measured up to 24 hrs; type: functional, cell-based; procedure, shortened: as §3
THP-1 [16] = assay: Antiinflammatory activity against LPS-stimulated human THP-1 cells assessed as disappearance inflammatory phenotype at 5 uM pretreated for 1 hr followed by LPS stimulation and measured upto 24 hrs by ELISA analysis; type: functional, cell-based
OCI-AML2 [17] = assay: Antiinflammatory activity against Escherichia coli-stimulated human OCI-AML2 cells assessed reduction in IL-6 level measured at 24 hrs by ELISA analysis; type: functional, cell-based; procedure, shortened: as §4
THP-1 [18] = assay: Inhibition of P38 MAPK pathway in Escherichia coli-stimulated human THP-1 cells assessed as reduction in IL-6 expression at 5 uM pretreated for 1 hr followed by Escherichia coli stimulation and measured up to 24 hrs by ELISA analysis
Procedure, shortened: (§5)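 THP-1 cells pre-treated 1 h with 5 μM compound, then infected with live E. coli (MOI 2), followed by gentamicin killing of extracellular bacteria. TNF-α, IL-6 or IL-1β in supernatant measured by ELISA at 24 h, absorbance at 450 nm with 540 nm correction.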

THP-1 [19] = assay: Inhibition of P38 MAPK pathway in Escherichia coli-stimulated human THP-1 cells assessed as reduction in TNFalpha expression at 5 uM pretreated for 1 hr followed by Escherichia coli stimulation and measured up to 24 hrs by ELISA analysis; procedure, shortened: as §5
THP-1 [20] = assay: Inhibition of human Escherichia coli stimulated monocyte activation in human THP-1 cells assessed as suppression of CD11c expression level at 5 uM pretreated for 1 hr and measured up to 24 hrs by flow cytometric analysis; type: functional, cell-based
THP-1 [21] = assay: Inhibition of human Escherichia coli stimulated monocyte activation in human THP-1 cells assessed as decrease in CD44 expression level at 5 uM pretreated for 1 hr and measured up to 24 hrs; type: functional, cell-based
NCI-H929 = assay: Inhibition of MK2 in Escherichia coli-stimulated human NCI-H929 cells assessed as reduction in MK2 phosphorylation pretreated for 1 hr followed by Escherichia coli stimulation and measured up to 15 mins by western blot analysis; type: cell-based; settings: time 1.15 hrs
THP-1 [22] = assay: Inhibition of human Escherichia coli stimulated monocyte activation in human THP-1 cells assessed as decrease in ICAM-1 expression level at 5 uM pretreated for 1 hr and measured up to 24 hrs; type: functional, cell-based
THP-1 [23] = assay: Inhibition of P38 MAPK pathway in Escherichia coli-stimulated human THP-1 cells assessed as reduction in IL-1beta expression at 5 uM pretreated for 1 hr followed by Escherichia coli stimulation and measured upto 24 hrs by ELISA analysis; procedure, shortened: as §5
THP-1 [24] = assay: Inhibition of human Escherichia coli stimulated monocyte activation in human THP-1 cells assessed as decrease in TLR2 expression level at 5 uM pretreated for 1 hr and measured up to 24 hrs; type: functional, cell-based; procedure, shortened: as §3
[25] = target: Mitogen-activated protein kinase 14 (Homo sapiens) (UniProt Q16539); settings: THP-1, dose 5.0 µM, time 1.15 hrs; remark: listed apart in the source
THP-1 [26] = assay: Inhibition of human Escherichia coli stimulated monocyte activation in human THP-1 cells assessed as suppression of CD49a expression level at 5 uM pretreated for 1 hr and measured up to 24 hrs by flow cytometric analysis; type: functional, cell-based
THP-1 [27] = assay: Antiinflammatory activity against LPS-stimulated human THP-1 cells assessed as reduction in TNFalpha level pretreated for 1 hr followed by LPS stimulation and measured upto 24 hrs by ELISA analysis; type: functional, cell-based; procedure, shortened: as §2
OCI-AML2 [28] = assay: Antiinflammatory activity against Escherichia coli-stimulated human OCI-AML2 cells assessed reduction in IL-1beta level measured at 24 hrs by ELISA analysis; type: functional, cell-based; procedure, shortened: as §4
THP-1 [29] = assay: Inhibition of human Escherichia coli stimulated monocyte activation in human THP-1 cells assessed as increase in Filamin-B expression level at 5 uM pretreated for 1 hr and measured up to 24 hrs; type: functional, cell-based; procedure, shortened: as §3
Monocyte = assay: Antiinflammatory activity against LPS-stimulated human primary monocyte cells assessed reduction in TNFalpha level measured at 24 hrs by ELISA analysis; type: functional, cell-based; procedure, shortened: as §1
THP-1 [30] = assay: Inhibition of human Escherichia coli stimulated monocyte activation in human THP-1 cells assessed as suppression of CD54 expression level at 5 uM pretreated for 1 hr and measured up to 24 hrs by flow cytometric analysis; type: functional, cell-based
[31] = target: MAP kinase-activated protein kinase 2 (Homo sapiens) (UniProt P49137); assay: Inhibition of MK2 in Escherichia coli -stimulated human THP-1 cells assessed as reduction in p38alpha MAPK phosphorylation at 5 uM pretreated for 1 hr followed by Escherichia coli stimulation and measured up to 15 mins by western blot analysis; type: cell-based; settings: time 1.15 hrs
Sequence of MAP kinase-activated protein kinase 2 (Homo sapiens) (P49137 whole entry, looked up): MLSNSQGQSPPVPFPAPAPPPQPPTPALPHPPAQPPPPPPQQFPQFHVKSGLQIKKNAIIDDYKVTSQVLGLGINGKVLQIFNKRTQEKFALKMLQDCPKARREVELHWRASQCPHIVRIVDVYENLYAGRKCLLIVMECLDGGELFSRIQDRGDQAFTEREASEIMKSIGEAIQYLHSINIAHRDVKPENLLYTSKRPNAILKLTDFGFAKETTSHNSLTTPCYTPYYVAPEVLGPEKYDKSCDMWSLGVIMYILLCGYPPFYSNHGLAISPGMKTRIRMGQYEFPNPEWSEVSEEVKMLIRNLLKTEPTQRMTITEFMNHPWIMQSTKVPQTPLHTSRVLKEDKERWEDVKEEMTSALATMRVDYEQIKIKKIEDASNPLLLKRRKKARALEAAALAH

THP-1 [32] = assay: Antiinflammatory activity against LPS-stimulated human THP-1 cells assessed as TNF-alpha secretion pretreated for 1 hr followed by LPS stimulation and measured upto 24 hrs by ELISA analysis; type: functional, cell-based; procedure, shortened: as §2
THP-1 [33] = assay: Inhibition of human Escherichia coli stimulated monocyte activation in human THP-1 cells assessed as decrease in IL-1beta expression level at 5 uM pretreated for 1 hr and measured up to 24 hrs; type: functional, cell-based; procedure, shortened: as §3
THP-1 [34] = assay: Antiinflammatory activity against LPS-stimulated human THP-1 cells assessed as blockage of inflammatory phenotype by measuring m/z ratio at 5 uM pretreated for 1 hr followed by LPS stimulation and measured upto 24 hrs; type: functional, cell-based
Procedure, shortened: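 THP-1 cells at 1 million/mL, pre-treated with compound at 5 μM for 1 h in technical triplicate, then 100 ng/mL LPS for 24 h. Pellets frozen on dry ice, thawed, washed in 100 mM Tris–HCl pH 7.5 at 4 °C. MALDI-TOF MS read-out is the normalized m/z 4964/4632 ratio, with a 40% cutoff used for hit calling; three biological replicates.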

THP-1 [35] = assay: Antiinflammatory activity against LPS-stimulated human THP-1 cells assessed reduction in TNFalpha level pretreated at 5 uM for 1 hr followed by LPS stimulation and measured upto 24 hrs by ELISA analysis; type: functional, cell-based; procedure, shortened: as §2
THP-1 [36] = assay: Antiinflammatory activity against LPS-stimulated human THP-1 cells assessed reduction in IL-1beta level pretreated at 5 uM for 1 hr followed by LPS stimulation and measured upto 24 hrs by ELISA analysis; type: functional, cell-based; procedure, shortened: as §2
THP-1 [37] = assay: Antiinflammatory activity against LPS-stimulated human THP-1 cells assessed reduction in IL-6 level pretreated at 5 uM for 1 hr followed by LPS stimulation and measured upto 24 hrs by ELISA analysis; type: functional, cell-based; procedure, shortened: as §2

Q: What does the source list for Cc1cn(-c2cc(NC(=O)c3ccc(C)c(Nc4nccc(-c5cccnc5)n4)c3)cc(C(F)(F)F)c2)cn1 [NILOTINIB]?
A: inhibition (THP-1 [1]): Active; Tm [2]: 55.1 °C; inhibition (OCI-AML2 [3]): Active; Activity [4]: Active; inhibition (THP-1 [5]): Active; Activity (THP-1 [6]): Active; inhibition (THP-1 [7]): Active; Activity (THP-1 [8]): Active; inhibition (THP-1 [9]): Active; Activity (THP-1 [10]): Active; Activity [11]: Active; Activity (OCI-AML2 [12]): Active; inhibition (THP-1 [13]): Active; inhibition (THP-1 [14]): Active; inhibition (THP-1 [15]): Active; Activity (THP-1 [16]): Active; Activity (OCI-AML2 [17]): Active; inhibition (THP-1 [18]): Active; inhibition (THP-1 [19]): Active; inhibition (THP-1 [20]): Active; inhibition (THP-1 [21]): Active; inhibition (NCI-H929): Active; inhibition (THP-1 [22]): Active; inhibition (THP-1 [23]): Active; inhibition (THP-1 [24]): Active; Tm [25]: 60.7 °C; inhibition (THP-1 [26]): Active; Activity (THP-1 [27]): Active; Activity (OCI-AML2 [28]): Active; inhibition (THP-1 [29]): Active; Activity (Monocyte): Active; inhibition (THP-1 [30]): Active; inhibition [31]: Active; pIC50 (THP-1 [32]): 6.40; inhibition (THP-1 [33]): Active

Q: With CCN1CCN(Cc2ccc(NC(=O)c3ccc(C)c(Oc4ccnc5[nH]ccc45)c3)cc2C(F)(F)F)CC1 as the compound, how does the Activity (THP-1 [34]) read?
A: The Activity was “Active”.

Q: What about the Activity (THP-1 [35]) of the same compound?
A: The Activity was “Active”.

Q: And the Activity (THP-1 [36])?
A: Its Activity is “Active”.

Q: And the Activity (THP-1 [37])?
A: The Activity was “Active”.
